Assay [1] concerns the target T1, 5-hydroxytryptamine receptor 1B (Homo sapiens, UniProt P28222). The assay can be described thus: Agonist activity at 5-hydroxytryptamine 1B receptor by measuring the inhibition of forskolin-stimulated cAMP formation. In kind it is functional. The method, boiled down: (§1)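 Human 5-HT1B receptors expressed in CHO-K1 cells. Agonist response read as inhibition of forskolin-stimulated cAMP formation. EC50 determined, and Emax expressed as a percentage of the maximal inhibition produced by 1 µM 5-HT. Values are the mean of two or three experiments, each run in duplicate, with individual values typically within ±10-20% of the mean.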
For orientation: Cyclic AMP is a second messenger, typically raised through Gs and lowered through Gi signalling.

The target of assay [2] is T1, 5-hydroxytryptamine receptor 1B. The assay can be described thus: Receptor binding affinity for cloned human 5-hydroxytryptamine 1B receptor in Cos-7 cells. In kind it is cell-based.
The target in assay [3] is T2, 5-hydroxytryptamine receptor 1A (Homo sapiens, UniProt P08908).
T2 sequence (P08908 whole entry): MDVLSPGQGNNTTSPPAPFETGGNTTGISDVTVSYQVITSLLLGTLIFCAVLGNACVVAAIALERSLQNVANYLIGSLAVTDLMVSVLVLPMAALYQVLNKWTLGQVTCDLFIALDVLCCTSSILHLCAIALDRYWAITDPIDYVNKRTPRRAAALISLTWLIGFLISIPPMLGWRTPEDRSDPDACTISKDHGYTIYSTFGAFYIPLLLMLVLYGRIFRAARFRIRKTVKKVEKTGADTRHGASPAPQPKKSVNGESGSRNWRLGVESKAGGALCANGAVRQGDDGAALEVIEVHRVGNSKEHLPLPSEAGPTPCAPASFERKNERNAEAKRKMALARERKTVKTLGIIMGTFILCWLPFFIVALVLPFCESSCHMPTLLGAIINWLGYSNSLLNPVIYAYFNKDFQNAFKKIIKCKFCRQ
The experiment in a line: Receptor binding affinity for cloned human 5-hydroxytryptamine 1A receptor in HeLa cells. In kind it is cell-based.

Assay [4] addresses T1, 5-hydroxytryptamine receptor 1B. The experiment in a line: Antagonism tested at 1 uM against the agonist-induced inhibitory effect of 10 nM 5-carbamoyltryptamine(5-CT). In kind it is functional. The method, boiled down: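 Run in the same forskolin-stimulated cAMP system, with h5-HT1B receptors expressed in CHO-K1 cells. The compound at 1 µM was tested against the inhibition of cAMP formation produced by 10 nM 5-CT. Values are the mean of two or three experiments, each in duplicate.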

For assay [5] the target is unchanged. The assay can be described thus: Percentage Maximal inhibition obtained with 1 uM 5-HT against 5-hydroxytryptamine 1B receptor. A digest of the protocol: as §1
For assay [6], the target named is 5-hydroxytryptamine receptor 1D (Homo sapiens, UniProt P28221). The experiment in a line: Receptor binding affinity for cloned human 5-hydroxytryptamine 1D receptor in Cos-7 cells. In kind it is cell-based.
Assay [7] has as its target T1, 5-hydroxytryptamine receptor 1B. The note with it: 1 uM.

From ChEMBL document CHEMBL1130252, “5-HT1B receptor antagonist properties of novel arylpiperazide derivatives of 1-naphthylpiperazine” (J Med Chem, 1997) come the findings set out here.

T1 sequence (P28222 whole entry): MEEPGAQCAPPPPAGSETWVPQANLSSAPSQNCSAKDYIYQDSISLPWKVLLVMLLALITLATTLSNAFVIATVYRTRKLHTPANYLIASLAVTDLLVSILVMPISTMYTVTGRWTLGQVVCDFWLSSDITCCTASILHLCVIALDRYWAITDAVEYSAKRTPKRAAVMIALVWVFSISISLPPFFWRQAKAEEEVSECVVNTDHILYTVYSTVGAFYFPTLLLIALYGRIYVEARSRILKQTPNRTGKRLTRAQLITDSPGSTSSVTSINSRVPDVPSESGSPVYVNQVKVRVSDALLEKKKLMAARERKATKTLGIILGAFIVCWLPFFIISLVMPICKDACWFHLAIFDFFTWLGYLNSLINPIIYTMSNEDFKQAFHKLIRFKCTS
Sequence of 5-hydroxytryptamine receptor 1D (P28221 whole entry): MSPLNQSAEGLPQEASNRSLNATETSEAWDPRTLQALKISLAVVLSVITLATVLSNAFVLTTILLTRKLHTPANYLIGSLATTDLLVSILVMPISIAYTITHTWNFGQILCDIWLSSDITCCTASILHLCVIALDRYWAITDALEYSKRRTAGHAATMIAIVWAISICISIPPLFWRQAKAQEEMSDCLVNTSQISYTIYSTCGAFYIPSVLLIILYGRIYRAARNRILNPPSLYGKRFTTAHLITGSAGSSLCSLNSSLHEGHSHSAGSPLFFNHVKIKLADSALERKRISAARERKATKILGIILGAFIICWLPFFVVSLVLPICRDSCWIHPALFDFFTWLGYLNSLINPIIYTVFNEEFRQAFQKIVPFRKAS

Take `COc1cccc(N2CCN(C(=O)COc3ccc4cccc(N5CCN(C)CC5)c4c3)CC2)c1OC`: the midpoint of the response in assay [1], the EC50, lay at 30 nM. In addition, the Ki (as a rule, a measure of affinity in units of concentration, obtained from inhibition or displacement) in assay [2] came out at 0.44 nM; in assay [3], 13.4 nM; in assay [6], 0.62 nM. Moreover, the Antagonism in assay [4] worked out at 47%. For the same compound, the Emax (usually the greatest response seen or fitted, relative to the assay's reference) in assay [5] was found to be 69%.

On to `Cc1ccccc1N1CCN(C(=O)COc2ccc3cccc(N4CCN(C)CC4)c3c2)CC1`, for which the EC50 (commonly the midpoint of the concentration-response curve) in assay [1] was above 1000 nM. For the same compound, the inhibition constant (Ki) worked out at 0.3 nM in assay [2] and 0.69 nM in assay [6]. Besides, in assay [7], the Antagonism was 80%. Further, the maximal response (Emax) in assay [5] is below 10%.

On to `COc1ccc2ccc(N3CCNCC3)cc2c1`, for which the half-maximal effective concentration (EC50) in assay [1] was above 1000 nM. Moreover, the results for the inhibition constant Ki in assay [2], in assay [3] and in assay [6] were 2 nM, 2.8 nM and 0.7 nM, respectively. In addition, the Antagonism in assay [4] was found to be 95%. This compound also returned an Emax in assay [5] below 10%.

`c1ccc2c(N3CCNCC3)cccc2c1` returned an EC50 in assay [1] above 1000 nM. The figures for the inhibition constant Ki in assay [2], in assay [3] and in assay [6] were 10.1 nM, 9.2 nM and 6.2 nM, respectively. Moreover, in assay [4], the Antagonism came out at 96%. The same compound came in with an Emax in assay [5] below 10%.

As to `CN1CCN(c2cccc3ccc(OCC(=O)N4CCN(c5ccccc5C#N)CC4)cc23)CC1`, the concentration for a half-maximal effect (EC50) in assay [1] was found to be 28 nM. Also, the inhibitory constant (Ki) in assay [2] was 0.38 nM; in assay [3], 12.3 nM; in assay [6], 0.51 nM. The same compound yielded an Antagonism in assay [4] of 56%. The same compound displayed an Emax in assay [5] of 48%.

Consider `Cc1ccccc1CN1CCN(C(=O)COc2ccc3cccc(N4CCN(C)CC4)c3c2)CC1`, for which, in assay [1], the EC50 was above 1000 nM. Further, the Ki in assay [2] was 0.2 nM; in assay [3], 22.7 nM; in assay [6], 0.55 nM. Moreover, the Antagonism in assay [4] was determined as 87%. This compound also registered an Emax in assay [5] below 10%.

In assay [1], `CN1CCN(c2cccc3ccc(OCC(=O)N4CCN(c5cccc6ccccc56)CC4)cc23)CC1` had a 50% effective concentration (EC50) above 1000 nM. The Ki in assay [2] is 0.43 nM; in assay [3] it was 114 nM; in assay [6] it was 0.88 nM. In assay [4], this compound registered an Antagonism of 57%. Besides, the maximum response (Emax) in assay [5] is below 10%.

The compound `CN1CCN(c2cccc3ccc(OCC(=O)N4CCN(c5cccc6c5OCCO6)CC4)cc23)CC1` yielded a concentration for a half-maximal effect (EC50) in assay [1] of 25 nM. The Ki came to 0.43 nM in assay [2], 14.1 nM in assay [3] and 0.45 nM in assay [6]. This compound displayed an Antagonism in assay [4] of 45%. For the same compound, in assay [5], the Emax turned out to be 58%.

In turn, `Cc1cc(C)c(N2CCN(C(=O)COc3ccc4cccc(N5CCN(C)CC5)c4c3)CC2)c(C)c1` gave a concentration giving a half-maximal response (EC50) in assay [1] of 25 nM. For the same compound, the Ki in assay [2] worked out at 1.4 nM; in assay [3], 117 nM; in assay [6] it was 1.9 nM. The compound further displayed an Antagonism in assay [4] of 46%. The compound further came in with an Emax in assay [5] of 26%.
